According to ChEMBL document CHEMBL1938298, “Synthesis and characterization of [¹²⁵I]2-iodo N-[(S)-{(S)-1-methylpiperidin-2-yl}(phenyl)methyl]3-trifluoromethyl-benzamide as novel imaging probe for glycine transporter 1” (Bioorg Med Chem, 2011):
Calls of active or inactive are those of the source. No cut-off for these calls is given here.

Experiments:
Mus musculus [1] = assay: In vivo binding affinity to GlyT1 in ddY mouse brain thalamus at 33.3 kBq, iv after 60 mins in presence of nonradioactive compound 2 mg/kg, iv administered 15 mins prior to compound administration relative to control; format: functional
Kidney [2] = assay: Drug uptake in ddY mouse kidney at 11.1 kBq, iv after 180 min by gamma counting; format: ADME, organism-based; conditions: in vivo, 3 h
Method in brief: (§1)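 Male ddY mice (6 weeks, 30–35 g) were given about 11.1 kBq of [125I]tracer in 0.1 mL i.v. via the tail vein. At each time point the animals were killed and organs dissected, weighed and gamma-counted. Uptake is expressed as % injected dose per gram of tissue, mean ± SD, n = 5–6.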

Pancreas = assay: Drug uptake in ddY mouse pancreas at 11.1 kBq, iv after 5 min by gamma counting; format: ADME, organism-based; conditions: in vivo; method in brief: as §1
Heart [3] = assay: Drug uptake in ddY mouse heart at 11.1 kBq, iv after 15 min by gamma counting; format: ADME, organism-based; conditions: in vivo
Method in brief: (§2)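 Male ddY mice (6 weeks, 30–35 g) received about 11.1 kBq [125I]tracer in 0.1 mL i.v. via tail vein. Killed at set times, organs dissected and weighed, radioactivity gamma counted. Reported as % injected dose/g tissue, mean ± SD, n = 5–6.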

Stomach = assay: Drug uptake in ddY mouse stomach at 11.1 kBq, iv after 30 min by gamma counting; format: ADME, organism-based; conditions: in vivo, 0.5 h; method in brief: as §1
Heart [4] = assay: Drug uptake in ddY mouse heart at 11.1 kBq, iv after 60 min by gamma counting; format: ADME, organism-based; conditions: in vivo, 1 h; method in brief: as §2
Liver = assay: Drug uptake in ddY mouse liver at 11.1 kBq, iv after 0.5 min by gamma counting; format: ADME, organism-based; conditions: in vivo; method in brief: as §1
Kidney [5] = assay: Drug uptake in ddY mouse kidney at 11.1 kBq, iv after 15 min by gamma counting; format: ADME, organism-based; conditions: in vivo; method in brief: as §1
[6] = target: T1, Sodium- and chloride-dependent glycine transporter 1 (Rattus norvegicus) (UniProt P28572); assay: Binding affinity to GlyT1 in rat brain corpus callosum at 0.03 to 0.04 nM preincubated for 20 mins in binding buffer before compound addition measured after 30 mins by autoradiography relative to control; format: tissue-based; conditions: tested as the 125I-labelled form
T1 sequence (whole entry): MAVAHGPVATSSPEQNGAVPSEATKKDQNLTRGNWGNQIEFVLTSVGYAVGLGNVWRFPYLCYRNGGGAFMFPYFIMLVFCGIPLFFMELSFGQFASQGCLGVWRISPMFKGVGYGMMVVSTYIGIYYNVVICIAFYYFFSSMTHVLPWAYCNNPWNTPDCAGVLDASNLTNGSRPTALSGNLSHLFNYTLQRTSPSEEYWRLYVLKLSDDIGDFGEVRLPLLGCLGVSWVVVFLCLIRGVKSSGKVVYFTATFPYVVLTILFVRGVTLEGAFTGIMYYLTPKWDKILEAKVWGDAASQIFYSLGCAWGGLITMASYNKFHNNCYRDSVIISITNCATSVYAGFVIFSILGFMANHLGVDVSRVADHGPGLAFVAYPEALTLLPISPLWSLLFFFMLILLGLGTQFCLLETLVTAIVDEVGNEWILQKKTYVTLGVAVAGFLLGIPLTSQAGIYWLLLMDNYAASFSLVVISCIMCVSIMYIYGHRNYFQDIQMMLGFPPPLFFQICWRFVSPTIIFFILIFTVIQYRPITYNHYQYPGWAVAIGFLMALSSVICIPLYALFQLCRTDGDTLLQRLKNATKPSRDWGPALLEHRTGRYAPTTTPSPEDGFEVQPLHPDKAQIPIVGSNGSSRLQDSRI
Method in brief: (§3)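 Rat brain sagittal sections (20 µm), 20 min preincubation at 25 °C in Tris-HCl pH 7.5 binding buffer, then [125I] tracer (100 kBq, 0.03–0.04 nM) for 30 min at 25 °C. Nonspecific binding taken with 10 µM unlabeled ligand. Imaging-plate read-out as (PSL−BG)/mm². Mean ± SD, n = 4–5 from at least three rats; Mann–Whitney U-test.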

[7] = target: T1, Sodium- and chloride-dependent glycine transporter 1 (Rattus norvegicus); assay: Binding affinity to GlyT1 in rat brain hippocampus at 0.03 to 0.04 nM preincubated for 20 mins in binding buffer before compound addition measured after 30 mins by autoradiography in presence of 10 mM GlyT1 substrate glycine relative to control; format: tissue-based; conditions: tested as the 125I-labelled form
Method in brief: (§4)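 Rat brain sagittal sections (20 µm) preincubated 20 min at 25 °C in Tris-HCl buffer pH 7.5 (NaCl, KCl, MgCl2, CaCl2), then 30 min at 25 °C with [125I] tracer (100 kBq, 0.03–0.04 nM) plus competitor (10 µM; glycine 1 or 10 mM). Cold washes, imaging plate 3 days, ROI PSL minus background per mm². % control from ≥triplicate slices, three rats.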

[8] = target: T1, Sodium- and chloride-dependent glycine transporter 1 (Rattus norvegicus); assay: Binding affinity to GlyT1 in rat brain thalamus at 0.03 to 0.04 nM preincubated for 20 mins in binding buffer before compound addition measured after 30 mins by autoradiography in presence of 10 mM GlyT1 substrate glycine relative to control; format: tissue-based; conditions: tested as the 125I-labelled form
Mus musculus [9] = assay: In vivo binding affinity to GlyT1 in ddY mouse brain thalamus at 200 kBq, iv after 60 mins by autoradiography relative to control; format: functional, organism-based; conditions: tested as the 125I-labelled form
[10] = target: T1, Sodium- and chloride-dependent glycine transporter 1 (Rattus norvegicus); assay: Binding affinity to GlyT1 in rat brain cerebral cortex at 0.03 to 0.04 nM preincubated for 20 mins in binding buffer before compound addition measured after 30 mins by autoradiography relative to control; format: tissue-based; conditions: tested as the 125I-labelled form; method in brief: as §3
[11] = target: T1, Sodium- and chloride-dependent glycine transporter 1 (Rattus norvegicus); assay: Binding affinity to GlyT1 in rat brain cerebral cortex at 0.03 to 0.04 nM preincubated for 20 mins in binding buffer before compound addition measured after 30 mins by autoradiography in presence of 0.01 mM GlyT1 inhibitor HPCP relative to control; format: tissue-based; conditions: tested as the 125I-labelled form; method in brief: as §4
Mus musculus [12] = assay: In vivo binding affinity to GlyT1 in ddY mouse brain medullary region at 33.3 kBq, iv after 30 mins in presence of SSR504734 2 mg/kg, iv administered 15 mins prior to compound administration relative to control; format: functional, organism-based; set-up: dose 2 mg/kg; conditions: Medulla of organ, tested as the 125I-labelled form
[13] = target: T1, Sodium- and chloride-dependent glycine transporter 1 (Rattus norvegicus); assay: Binding affinity to GlyT1 in rat brain cerebral cortex at 0.03 to 0.04 nM preincubated for 20 mins in binding buffer before compound addition measured after 30 mins by autoradiography in presence of GlyT1 inhibitor N-Me-SSR504734 relative to control; format: tissue-based; conditions: tested as the 125I-labelled form; method in brief: as §4
Mus musculus [14] = assay: In vivo binding affinity to GlyT1 in ddY mouse brain cortex at 33.3 kBq, iv after 60 mins in presence of SSR504734 2 mg/kg, iv administered 15 mins prior to compound administration relative to control; format: functional, organism-based; set-up: dose 2 mg/kg; conditions: tested as the 125I-labelled form
Method in brief: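 Blocking study in male ddY mice (6 weeks, 30–35 g). The blocker (2 mg/kg in 30% DMSO/saline) was injected i.v. 15 min before about 33.3 kBq [125I]tracer i.v.; mice were killed at 30 or 60 min. Brains were divided into cortex, corpus callosum, hippocampus, thalamus, midbrain, medulla and cerebellum, weighed and gamma-counted as % dose/g. Values are mean ± SD, n = 5–6, compared to control by Kruskal–Wallis with Dunn's post-test.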

[15] = target: T1, Sodium- and chloride-dependent glycine transporter 1 (Rattus norvegicus); assay: Binding affinity to GlyT1 in rat brain corpus callosum at 0.03 to 0.04 nM preincubated for 20 mins in binding buffer before compound addition measured after 30 mins by autoradiography in presence of 0.01 mM GlyT1 inhibitor HPCP relative to control; format: tissue-based; conditions: tested as the 125I-labelled form; method in brief: as §4

Row | Drug uptake (Kidney [2]) [% ID/g] | Drug uptake (Pancreas) [% ID/g] | Drug uptake (Heart [3]) [% ID/g] | Drug uptake (Stomach) [% ID/g] | Drug uptake (Heart [4]) [% ID/g] | Drug uptake (Liver) [% ID/g] | Drug uptake (Kidney [5]) [% ID/g] | Activity [6] | Activity [7] [%] | Activity [8] [%] | Activity [10] | Activity [11] [%] | Activity [13] [%] | Activity [15] [%] | SMILES | Activity (Mus musculus [1]) [%] | Activity (Mus musculus [9]) | Activity (Mus musculus [12]) | Activity (Mus musculus [14])
1 | 6.97 | 6.4 | 3.38 | 8.66 | 2.79 | 1.82 | 8.86 |  |  |  |  |  |  |  | CN1CCCC[C@H]1[C@@H](NC(=O)c1cccc(C(F)(F)F)c1[125I])c1ccccc1 | 58 |  |  | 
2 |  |  |  |  |  |  |  | Active | 71.5 | 52.7 | inactive | 31 | 37.5 | 19.7 | CN1CCCC[C@H]1[C@@H](NC(=O)c1cccc(C(F)(F)F)c1I)c1ccccc1 |  | Active | inactive | inactive
